MEX-5 binding: MEX-5 zinc finger RNA-binding disruptors – biochemical, C. elegans, fluorescence polarization, MLPCN library, primary screen; Zinc finger protein mex-5 (Caenorhabditis elegans), Q9XUB2; MEX-5/FITC-TCR2 RNA binding; hits give low values; activity score (negative = inhibition of binding), % at 10 µM; 300,000 tested, 0.38% active; AID 1832, 2009;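 active = inhibition past about -25% in most replicates, and total fluorescence under double the plate's negative control median, limit read from the data; inconclusive = replicates evenly split on the limit, or fluorescence at least double controls; inactive = too little inhibition in most replicates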
Target sequence (Q9XUB2 whole entry, looked up): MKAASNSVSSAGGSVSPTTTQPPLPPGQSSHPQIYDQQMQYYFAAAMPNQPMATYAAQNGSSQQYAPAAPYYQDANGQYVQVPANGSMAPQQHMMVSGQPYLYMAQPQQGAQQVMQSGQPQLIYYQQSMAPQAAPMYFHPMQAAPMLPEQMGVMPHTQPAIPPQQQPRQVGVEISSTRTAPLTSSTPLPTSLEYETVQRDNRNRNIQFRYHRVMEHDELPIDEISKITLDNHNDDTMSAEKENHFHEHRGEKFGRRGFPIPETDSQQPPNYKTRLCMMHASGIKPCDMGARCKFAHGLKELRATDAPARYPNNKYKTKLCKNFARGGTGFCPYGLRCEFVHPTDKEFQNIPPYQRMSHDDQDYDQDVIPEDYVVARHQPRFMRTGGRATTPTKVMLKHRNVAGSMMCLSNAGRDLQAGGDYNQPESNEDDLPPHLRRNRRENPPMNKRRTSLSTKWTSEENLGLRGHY
Runt-CBFb FRET: inhibitors of RUNX1 Runt–CBFb binding, primary screen, biochemical, FRET, Cerulean-Runt, Venus-CBFb, uHTS; Runt-related transcription factor 1 (Homo sapiens) + Core-binding factor subunit beta …; Cerulean-Runt/Venus-CBFb FRET ratio 530/480, 1 h; inhibition, % at 20 µM; 220,000 tested, 0.46% active; AID 1496, 2009;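 active = inhibition over about 50% at 20 µM in the single-dose screen, limit read from the data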
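Reagent – Venus-CBFb binding partner, 100 nM · Assay system – Cerulean-tagged RUNX1 Runt domain (FRET donor) fusion protein · Input – 100 nM per protein · Incubation – two 1 h room-temperature incubations shielded from light · Measured by – FRET fluorescence · Medium – Tris buffer pH 7.5 with salts and BSA · Benchmarks – unlabeled CBFb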
EBV gp42 block: Epstein-Barr virus gp42 inhibitors, primary screen, biochemical, uHTS, fluorescence polarization; Glycoprotein 42 (Epstein-Barr virus (strain AG876)), Q1HVG2; Fluorescence polarization binding assay, mP read-out; inhibition, % (tested at 21.74 µM); 220,000 tested, 0.42% active; in the data active = inhibition above about 50%
Target sequence (Q1HVG2 whole entry, looked up): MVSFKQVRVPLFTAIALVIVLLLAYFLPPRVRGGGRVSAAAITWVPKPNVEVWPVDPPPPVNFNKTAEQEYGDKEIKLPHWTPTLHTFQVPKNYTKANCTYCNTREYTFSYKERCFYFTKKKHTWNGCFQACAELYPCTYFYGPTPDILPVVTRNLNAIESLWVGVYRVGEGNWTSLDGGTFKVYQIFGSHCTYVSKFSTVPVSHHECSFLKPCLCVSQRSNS
Runt-SMMHC FRET: inhibitors of RUNX1 Runt–CBFb-SMMHC binding, primary screen, biochemical, FRET, Cerulean-Runt, Venus-CBFb-SMMHC, uHTS. inhibition, % at 20 µM. Cerulean-Runt/Venus-CBFb-SMMHC FRET ratio 530/480, 1 h. Runt-related transcription factor 1 (Homo sapiens) + Core-binding factor subunit beta …. 220,000 tested, 0.74% active;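 active = mean inhibition across duplicate retests at 20 µM reaching about 50%, limit read from the data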;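 note: inhibitors lower the FRET ratio by blocking Runt binding to CBFb-SMMHC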
RanGTP-Impb inh: inhibitors of RanGTP-importin-beta interaction, primary screen, biochemical, FRET, CFP-Ran, YFP-importin-beta, homogeneous. cell-free CFP-Ran/YFP-importin-beta FRET ratio. 300,000 tested, 1.1% active. AID 2216, 2009. inhibition, % (test concentration not listed);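 active = more than half of the replicate wells show a fall in the fluorescence ratio signal beyond about 16%, limit read from the data, passing the limit was not always enough; inconclusive = exactly half of the replicate wells pass the set limit; inactive = fewer than half of replicates pass the limit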
LANA-H2B inh: blockers of LANA interaction with H2A/H2B – biochemical, FP readout, HTS, primary screen. Protein LANA1 (Human herpesvirus 8 type P (isolate GK18)), Q9QR71. inhibition, % (concentration not given with the values). 320,000 tested, 0.6% active. cell-free LANA-H2A/H2B peptide, fluorescence polarization; in the data active = inhibition mostly above about 10%, no sharp cut-off; inactive = mostly below about 6.7%
A number is an active result; i = inactive; ? = inconclusive; nt = not tested or not shown; + = active, no number; ! = repeats disagree. A selection: hits, their analogues and other compounds. The true share with any hit is near 2.4%.

SMILES	MEX-5 binding	Runt-CBFb FRET	EBV gp42 block	Runt-SMMHC FRET	RanGTP-Impb inh	LANA-H2B inh
O=C1c2ccccc2-c2onc3ccc(NCCCn4ccnc4)c1c23	?	i	i	i	i	176
O=C(OCCN1C(=O)c2cccc3c(N4CCOCC4)ccc(c23)C1=O)c1cccc(Cl)c1	?	i	152	i	i	37
CCCCC#Cc1cncc(C(=O)N/N=C/c2ccccc2)c1	i	i	i	i	i	i
CC1=CC(C#N)(C#N)C(C#N)(C#N)C(c2ccccc2)N1 (stereo not drawn)	-53	i	114	i	i	i
CCCCC1=CC2=C(c3ccco3)C(=O)C(C)(OC(=O)c3ccc(OC)cc3)C(=O)C2=CN1CC1CC1 (stereo not drawn)	i	i	i	i	i	i
Cc1cccnc1NC(=O)CNC(=O)COc1ccccc1	i	nt	nt	nt	i	i
CCOC(=O)N1CCC(NC(=O)c2cc(S(=O)(=O)N3CCOCC3)ccc2F)CC1	i	i	i	i	i	i
O=C1c2cccc3c(N4CCCCC4)ccc(c23)C(=O)N1c1cccc(O)c1	i	i	i	i	i	i
Cn1c(=O)n(C)c2cc(N3CCOCC3)c(NC(=O)c3cccc(Cl)c3)cc21	i	nt	nt	nt	i	i
CN1CCc2c(sc(NC(=O)C3CCCN3S(=O)(=O)c3ccc(Cl)s3)c2C(N)=O)C1 (stereo not drawn)	i	nt	nt	nt	163.9	i
Cc1cc(/C=c2/sc3nc4ccccc4n3c2=O)c(C)n1-c1ccccn1	?	i	i	i	16	i
COCCn1c(=N)c(S(=O)(=O)c2ccc(F)cc2)cc2c(=O)n3ccccc3nc21	i	nt	nt	nt	160	i
CCCn1nc(NC(=O)COC)c2cc3cc(C)ccc3nc21	i	nt	nt	nt	23	i
COc1ccc2oc(=N)c(C(=O)Nc3ccc(C)cc3)cc2c1	i	nt	nt	nt	i	i
COc1ccc(C(C(=O)NCCC(C)C)N(CCO)C(=O)c2snc(C(N)=O)c2N)cc1OC (stereo not drawn)	i	nt	nt	nt	i	i
CCN(C[C@H]1N[C@@](Cc2ccccc2)(C(=O)OC)[C@H]2C(=O)N(C)C(=O)[C@@H]12)S(=O)(=O)c1ccc(OC(F)(F)F)cc1	nt	nt	nt	nt	nt	i
O=C(c1cc[n+]([O-])cc1)N1CCCC(N2CCN(c3cccc(C(F)(F)F)c3)CC2)C1 (stereo not drawn)	i	nt	nt	nt	?	21
O=C(NCC1CC1)C1(C(F)(F)F)C/C(=C\Cc2ccccc2)CCCO1 (stereo not drawn)	i	nt	nt	nt	i	i
Cc1cc(C)n2nc(C)c(-c3ccccc3)c2n1	i	nt	nt	nt	i	i
CCOC(=O)c1c(-c2ccccc2)oc2ccc(OC(C)C(=O)O)cc12 (stereo not drawn)	i	i	i	i	i	i
COc1ccccc1N1CCN(S(=O)(=O)c2c(C)[nH]c(=O)[nH]c2=O)CC1	nt	i	i	i	i	i
O=S(=O)(Nc1nc2cc3c(cc2nc1Cl)OCCO3)c1ccccc1	i	i	i	i	i	i
Cc1ccc(S(=O)(=O)NCCC(=O)NCC(c2cccs2)N(C)C)cc1C (stereo not drawn)	nt	nt	nt	nt	nt	i
O=C(Nc1ccc2[nH]c3c(c2c1)CCCC3)c1ccco1	i	i	68.2	i	i	i
CCc1ccc(NC(=O)CN(c2cc(C)cc(C)c2)S(=O)(=O)c2c(C)[nH]c(=O)[nH]c2=O)cc1	i	nt	nt	nt	20.9	i
SMILES	MEX-5 binding	Runt-CBFb FRET	EBV gp42 block	Runt-SMMHC FRET	RanGTP-Impb inh	LANA-H2B inh
COc1ccc(OC)c(NC(=O)C2CCCN(S(C)(=O)=O)C2)c1 (stereo not drawn)	i	nt	nt	nt	i	i
Cc1cc(S(=O)(=O)NC2CCN(Cc3ccccc3)CC2)c(C)cc1Cl	i	i	i	i	i	i
Cn1c(=O)[nH]c(=O)c2c1nc(Br)n2CCCO	i	i	i	i	i	4.4
Nc1cccc2c1C(=O)N(Cc1cccc(Cl)c1)C2=O	i	i	i	92.9	i	i
CCn1nc(C(=O)NNC(=O)C(Cc2ccccc2)NC(N)=O)c2ccccc2c1=O (stereo not drawn)	nt	nt	nt	nt	nt	i
COc1ccccc1NC(=O)c1cc2ccc(O)cc2o/c1=N\O	i	95	i	81	135	i
O=C(Nc1ccc(S(=O)(=O)Nc2nccs2)cc1)c1c(F)c(F)c(F)c(F)c1F	i	nt	nt	nt	i	i
CN(Cc1ccc2c(c1)OCO2)C(=O)c1cc(-c2ccccc2)c(N2CCOCC2)s1	nt	nt	nt	nt	nt	i
CN(Cc1cnn(C)c1)Cc1nc(C(c2ccccc2)c2ccccc2)no1	i	i	i	i	i	i
Cc1ccc(S(=O)(=O)c2nnn3c2nc(NCCCN2CCCC2=O)c2ccccc23)cc1C	i	nt	nt	nt	i	i
CCc1ccc(NC(=O)CNC(=O)[C@@H]2Cc3ccccc3CN2C(=O)OC(C)(C)C)cc1	i	nt	nt	nt	i	i
CCOC(=O)CNC(=O)c1ccc2[nH]c3c(c2c1)CCCC3	i	i	i	i	18	i
N#Cc1c2ccc(O)cc2n2ccccc12	i	i	i	86.3	19.2	i
O=c1[nH]c2ccccc2nc1/C=C/c1ccc(Cl)cc1	i	i	i	i	23	i
COc1ccc(CCN2CCCC(CN(C)C(=O)c3ccoc3)C2)cc1 (stereo not drawn)	i	nt	nt	nt	i	15.4
CCN(CC)S(=O)(=O)c1ccc(OC(C)C)c(NC(=O)C2=COCCO2)c1	i	nt	nt	nt	i	i
CCOc1ccc(C(=O)NC(C)C2COc3ccccc3O2)cc1 (stereo not drawn)	i	i	i	i	?	36
NCCCCCC(=O)O	nt	nt	nt	nt	nt	i
CC(=O)NCCSCCNC(C)=O	i	i	i	i	i	i
Cc1occc1C(=O)Nc1ccc(Br)cc1F	i	i	i	i	i	i
CCC1=Nc2cc(C(=O)NCCN3CCOCC3)ccc2Sc2ccc(C)cc21	i	nt	nt	nt	i	5.1
CCOc1ccc(N(CC(=O)NCc2ccc(F)cc2)C(=O)c2ccco2)cc1	i	nt	nt	nt	i	i
CCOC(=O)/C=C(\C)Sc1cc(=O)oc2ccccc12	i	i	i	i	i	i
CC[C@@]1(O)C(=O)OCc2c1cc1n(c2=O)Cc2cc3c(CN(C)C)c(O)ccc3nc2-1	?	nt	nt	nt	i	68
Cc1cccc(NC(=O)CSc2nccn2Cc2ccco2)c1C	i	nt	nt	nt	i	i
C=CCOc1ccc(C2OC34CCCCC3C(C#N)(C#N)C2(C#N)C(=N)O4)cc1 (stereo not drawn)	-45.0	i	i	50.1	46.0	i
Cc1ccc(SCC(=O)NNC(=O)CNC(=O)c2ccccc2F)cc1	nt	nt	nt	nt	nt	i
O=C1Cc2ccccc2C(=O)N1Cc1cccc(Cl)c1	i	nt	nt	nt	i	i
CC(C)(C)NC(=O)CSc1nnc(C2CC2)n1Cc1ccccc1	i	i	i	i	i	i
Cc1ccc(N(CC2=NCCN2)c2cccc(O)c2)cc1	i	i	i	i	?	22.6!
